# ChEMBL document CHEMBL5653631, “A Potent and Selective ULK1 Inhibitor Suppresses Autophagy and Sensitizes Cancer Cells to Nutrient Stress” (iScience, 2018)
# Calls of active or inactive are those of the source. The calls are words filed in the database; no cut-off is given here.
# Experiments:
# U2OS [1] = assay: Inhibition of autophagy in human U2OS cells expressing […] at 100 nM incubated for 2.5 hrs by Fluorescent microscopy based analysis; type: functional, cell-based
# Procedure, shortened: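 U2OS cells stably expressing EGFP-DFCP1 treated 2.5 hr with vehicle or 100 nM AZD8055, with or without 5 μM inhibitor; imaged live by fluorescence microscopy; DFCP1-positive objects per cell counted in 20–25 cells per condition; mean ± SEM, two-tailed unpaired t test.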
# U2OS [2] = assay: Inhibition of autophagy in human U2OS cells assessed as BafA1-induced LC3B-II accumulation by measuring fold change at 100 nM […] by immunoblotting analysis; type: functional; conditions: time 4 hrs
# U2OS [3] = assay: Inhibition of autophagy in human U2OS cells expressing […] assessed as DFCP1-positive puncta formation by measuring fold change at 100 nM incubated for 2.5 hrs by Fluorescent microscopy based analysis; type: functional
# Procedure, shortened: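 U2OS cells stably expressing EGFP-DFCP1 (omegasome marker) were treated 2.5 hr with vehicle or 100 nM AZD8055 (mTOR inhibitor used to induce autophagy), with or without 5 μM inhibitor, and imaged live by fluorescence microscopy. DFCP1-positive objects per cell were counted in 20–25 cells per condition and reported as mean ± SEM, with two-tailed unpaired t test.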
# U2OS [4] = assay: Inhibition of autophagy in human U2OS cells assessed as ATG12-positive puncta formation at 100 nM incubated for 2.5 hrs by Fluorescent microscopy based analysis; type: functional, cell-based
# Procedure, shortened: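 U2OS cells treated 2.5 hr with vehicle or 100 nM AZD8055, with or without 5 μM inhibitor; fixed and immunostained for endogenous ATG12; ATG12-positive puncta (phagophores) assessed by fluorescence microscopy.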
compound,measurement,setting,value
COc1ccc(-c2ccc3c(N4CCOC[C@@H]4C)nc(N4CCOC[C@@H]4C)nc3n2)cc1CO [AZD-8055],inhibition,U2OS [1],Active
same,fold change (FC),U2OS [2],2
same,fold change (FC),U2OS [3],3
same,inhibition,U2OS [4],Active
